Sampled rows, rich in hits. Any-hit rate of the full collection: about 4.5%.
p97 inhibitor – blocks human p97 ATPase activity. recombinant p97 ATPase, Kinase-Glo ATP luminescence, 3 h. inhibition, % at 8 µM. 220,000 tested, 0.42% active; in the data active = inhibition above about 15%;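 note: 0% = DMSO vehicle and 100% = wells lacking enzyme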
UPR CHOP act – activators of apoptotic arm of unfolded protein response (CHOP). AID 449763. 330,000 tested, 0.34% active. CHO-CHOP luciferase reporter, UPR activation, luminescence; percent of tunicamycin response over DMSO baseline. activation, % at 10 µM;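 active = at 10 µM dose, activation of 40% or more, normalized to positive control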;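 note: 100% = tunicamycin at 10 µg/mL and 0% = DMSO alone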
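Assay system: CHO cells with stable CHOP pathway luciferase reporter; Buffer or medium: F12 plus 10% serum; Times: 16-18 h cell attachment, then 6 h compound exposure, 37 °C; Signal: luciferase luminescence; Read-out basis: percent activation relative to tunicamycin control; Control set: tunicamycin high control, DMSO low control.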
PfM18AAP inh-1 – blocks P. falciparum M18 aspartyl aminopeptidase | recombinant PfM18AAP, H-Glu-NHMec fluorogenic cleavage | inhibition, % at 7.35 µM | 290,000 tested, 1.2% active | AID 1822;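 active = inhibition above the campaign mean inhibition over all tested compounds plus 3 SD, cut at about 28% in these data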;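 note: 0% = plate median of test compound wells and 100% = 2 mM ZnCl2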
XBP1 UPR activ – activators of adaptive arm of unfolded protein response (XBP1) | CHO-XBP1 luciferase reporter, IRE1-XBP1 UPR activation, luminescence; percent of tunicamycin response, DMSO as zero | activation, % at 20 µM | 330,000 tested, 0.33% active | AID 463104;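 active = versus positive control, 20 µM dose yields 30% or more activation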;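 note: 100% = tunicamycin at 10 µg/mL and 0% = DMSO only wells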
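Material: CHO-XBP1 cells stably carrying IRE1-XBP1-driven luciferase reporter / Amount: 1000 cells per well / Compound: 20 µM, 1% DMSO / Times: 6 h treatment, 37 °C / Detection: luciferase luminescence / Measure: % activation of reporter signal versus tunicamycin and DMSO controls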
HCV NS3 hel inh – blocks Hepatitis C virus NS3 helicase unwinding. NS3 helicase DNA unwinding, Cy5 molecular beacon fluorescence. inhibition, % at 10.9 µM. 290,000 tested, 0.56% active;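 active = inhibition above the mean of all tested compounds plus 3 SD, set per campaign, cut at about 35% in these data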;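 note: 0% = DMSO wells and 100% = thioflavine S control wells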
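test system = hepatitis C virus NS3 helicase domain fragment enzyme | reagent = annealed dual-labelled DNA beacon duplex, ATP-started | times = 1 h at 25 °C | detection = Cy5 fluorescence, 0 and 60 min reads | read-out basis = percent inhibition from t60/t0 fluorescence ratio | control set = DMSO and thioflavine S | replication = one well per compound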
CHOP inhibitor – blocks CHOP induction under ER stress; CHO-K1 CHOP-promoter luciferase, tunicamycin-induced, 15-18 h; inhibition, % at 10 µM; 220,000 tested, 3.8% active; AID 2732;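 active = compounds that reduced the stress-induced luciferase reporter signal by more than about 70% of percent inhibition, limit read from the data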;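 note: 0% = tunicamycin plus vehicle and 100% = wells without tunicamycin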
PfM18AAP inh-2 – confirmation of Plasmodium falciparum M18 aspartyl aminopeptidase inhibitors; 2,400 tested, 28% active; recombinant PfM18AAP, H-Glu-NHMec fluorogenic cleavage; AID 2170; inhibition, % at 7.35 µM; shares compounds with PfM18AAP inh-1;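 active = mean inhibition over replicate wells above the hit cutoff set for the earlier primary screen, cut at about 29% in these data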;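 note: 0% = median of test compound wells and 100% = 2 mM ZnCl2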
CTSL1 counter – counter-screen for PFM18AAP inhibitors: confirmation of human cathepsin L inhibitors | shares compounds with PfM18AAP inh-1 | purified cathepsin L1, Z-Leu-Arg-MCA fluorescence | inhibition, % at 5.96 µM | 2,400 tested, under 10 active;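 active = average inhibition across replicates above the hit cutoff set in the earlier primary screen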;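 note: 0% = median of test compound wells and 100% = Z-Phe-Ala-diazomethylketone 1 µM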
Target sequence (P07711 whole entry, looked up): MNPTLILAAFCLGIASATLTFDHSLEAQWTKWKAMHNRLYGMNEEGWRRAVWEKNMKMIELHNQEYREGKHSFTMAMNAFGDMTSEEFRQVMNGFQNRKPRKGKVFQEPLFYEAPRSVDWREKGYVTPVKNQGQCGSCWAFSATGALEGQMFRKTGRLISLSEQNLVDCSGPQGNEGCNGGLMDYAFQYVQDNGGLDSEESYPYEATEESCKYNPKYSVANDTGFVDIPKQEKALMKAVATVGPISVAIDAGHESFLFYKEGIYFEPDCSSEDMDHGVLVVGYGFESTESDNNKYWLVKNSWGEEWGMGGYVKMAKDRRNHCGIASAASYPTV
Active calls of the source: *; . = no result given.

SMILES	p97 inhibitor	UPR CHOP act	PfM18AAP inh-1	XBP1 UPR activ	HCV NS3 hel inh	CHOP inhibitor	PfM18AAP inh-2	CTSL1 counter
CCOC(=O)C1=C(COC(=O)COc2ccccc2C#N)NC(=O)NC1C (configuration not stated)	.	0	.	-1	.	.	.	.
CCc1ccc(CNC(=O)CCn2ccc3cc(S(=O)(=O)N4CCCC4)ccc32)cc1	.	-1	-1	-2	-8	.	.	.
NNc1nc(-c2ccccc2)nc2sc3c(c12)CCCC3	-2	1	32*	-3	4	38	10	1
CC1CCN(C(=O)COC(=O)c2ccc3c(c2)C(=O)N(Cc2ccco2)C3=O)CC1	.	-1	.	-2	.	.	.	.
CN(CC(=O)Nc1ccccc1Br)C(=O)c1ccc2c(=O)n3c(nc2c1)CCC3	.	4	.	-2	.	.	.	.
Cc1ccc(C(=O)NC(=S)NNC(=O)CCN2CCOCC2)cc1	-2	1	38*	-6	14	15	-19	-3
Cc1ccccc1-c1nn[nH]n1	-6	-3	-12	2	-2	-2	.	.
CN(C)c1ccc(C(=S)N2CCN(c3ccc([N+](=O)[O-])cc3)CC2)cc1	-10	2	47*	-5	5	29	7	5
COC(=O)c1cc(C(=O)Nc2nnc(CC(C)C)s2)cc([N+](=O)[O-])c1	4	3	-2	-3	0	19	.	.
COc1ccc2[nH]c(=O)c(CN(C)C(=O)c3cccs3)cc2c1	-2	2	-4	2	-5	8	.	.
COc1ccc(C2CC(=O)N3CN(c4ccc(C)c(Cl)c4)CSC3=C2C#N)cc1OC (configuration not stated)	1	1	35*	1	12	4	-4	-2
CCNC(=S)NNC(=O)c1ccoc1C	-1	-1	33*	-2	1	4	-16	4
COc1ccc(C(=O)N/N=C/c2ccccn2)cc1OC	7	2	11	2	-8	23	.	.
Cc1ccccc1NC(=S)Nn1cnnc1	.	2	73*	0	-1	.	52*	4
CC(=O)c1sc2nsc(SCCN3CCOCC3)c2c1N	-1	6	60*	0	0	10	10	0
CN(C)c1ccc(C(=O)c2ccccc2)cc1	-9	4	9	3	6	51	.	.
Cc1cc(=O)[nH]c(SCC(=O)Nc2ccccc2C#N)c1C#N	3	1	38*	-3	1	-3	-48	-3
O=C(CSc1ncn[nH]1)N1N=C2/C(=C/c3ccco3)CCCC2C1c1ccco1 (configuration not stated)	2	0	36*	1	4	41	1	1
O=C(NCc1ccco1)/C(=C\C=C\c1ccccc1)NC(=O)c1ccccc1Br	6	1	10	5	21	40	.	.
C#CC(N)CCC(=O)O (configuration not stated)	.	.	.	.	.	-11	.	.
CC1CCCN(C(=O)c2nn(C)c3c2CSc2ccccc2-3)C1 (configuration not stated)	.	4	42*	3	32	.	2	-1
Cc1nc(N2C(=O)C(=O)/C(=C(/O)c3ccccc3)C2c2ccco2)sc1C (configuration not stated)	0	-3	38*	-5	32	-26	-29	2
Cc1occc1C(=O)N1CCN(c2ccccc2)CC1	4	5	1	0	-7	8	.	.
O=C(Nc1cccc(NC(=O)c2cccc(Cl)c2)c1)c1cccnc1	.	1	0	-3	-8	.	.	.
